Reference: ChEMBL document CHEMBL5113423, “Discovery and preclinical profile of sudapyridine (WX-081), a novel anti-tuberculosis agent” (Bioorg Med Chem Lett, 2022)
Values after ≈ are worked out from the molar mass of the structure shown.

How the values were obtained:
[1] = tested on: Mycobacterium tuberculosis; assay: Antimycobacterial activity against Mycobacterium tuberculosis H37Rv assessed as mycobacterial growth inhibition by microplate alamar blue assay; format: functional
In short: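 M. tuberculosis H37Rv under normoxic conditions, microplate alamar blue assay (MABA) following Cho et al. Read-out is MIC.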

[2] = tested on: Mycobacterium tuberculosis; assay: Antimycobacterial activity against Mycobacterium tuberculosis H37Rv assessed as mycobacterial growth inhibition by low oxygen recovery assay; format: functional
In short: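 M. tuberculosis H37Rv under hypoxic conditions, low-oxygen recovery assay (LORA) following Cho et al. Read-out is MIC.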

[3] = Cytotoxicity against human HeLa cells; format: toxicity, cell-based
[4] = Cytotoxicity against African green monkey Vero cells; format: toxicity, cell-based; settings: chlorocebus sabaeus
[5] = tested on: Mycobacterium tuberculosis; assay: Antimycobacterial activity against drug-sensitive Mycobacterium tuberculosis assessed as mycobacterial growth inhibition; format: functional
[6] = Apparent permeability across apical side to basolateral side in dog MDCK cells; format: ADME, cell-based, Canis lupus familiaris
[7] = Apparent permeability across basolateral side to apical side in dog MDCK cells; format: ADME, cell-based, Canis lupus familiaris
[8] = Efflux ratio of apparent permeability across basolateral to apical over apical to basolateral membrane in dog MDCK cells; format: ADME, cell-based, Canis lupus familiaris
[9] = Plasma protein binding in human assessed as bound fraction; format: ADME, cell-free; settings: read-out: PPB
[10] = Plasma protein binding in rat assessed as bound fraction; format: ADME, cell-free; settings: read-out: PPB
[11] = Microsomal stability in human liver microsomes assessed as clearance; format: ADME, Microsome; settings: read-out: CLH
[12] = Microsomal stability in rat liver microsomes assessed as clearance; format: ADME, Microsome; settings: read-out: CLH
[13] = Microsomal stability in mouse liver microsomes assessed as clearance; format: ADME, Microsome; settings: read-out: CLH
Cytochrome P450 1A2 = target: T1, Cytochrome P450 1A2 (Homo sapiens, UniProt P05177); assay: Inhibition of CYP1A2 (unknown origin); format: ADME
T1 sequence (P05177 whole entry): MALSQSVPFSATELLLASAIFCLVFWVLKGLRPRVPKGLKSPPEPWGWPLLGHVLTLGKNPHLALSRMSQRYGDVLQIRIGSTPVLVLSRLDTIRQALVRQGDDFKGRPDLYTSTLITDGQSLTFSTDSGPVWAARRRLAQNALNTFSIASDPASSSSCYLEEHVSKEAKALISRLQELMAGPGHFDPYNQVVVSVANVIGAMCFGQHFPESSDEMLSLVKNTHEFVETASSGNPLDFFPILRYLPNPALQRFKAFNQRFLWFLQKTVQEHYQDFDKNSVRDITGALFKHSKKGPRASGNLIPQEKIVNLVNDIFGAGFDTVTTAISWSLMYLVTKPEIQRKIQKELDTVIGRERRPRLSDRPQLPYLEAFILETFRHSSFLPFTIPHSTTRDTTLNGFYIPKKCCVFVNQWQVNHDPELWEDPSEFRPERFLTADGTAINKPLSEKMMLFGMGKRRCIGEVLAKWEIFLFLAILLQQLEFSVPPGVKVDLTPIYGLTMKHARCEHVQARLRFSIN
In short: (§1)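 Each CYP isoform screened for inhibition at a single test concentration of 10 μM.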

Cytochrome P450 2C9 = Cytochrome P450 2C9 (Homo sapiens, UniProt P11712); assay: Inhibition of CYP2C9 (unknown origin); format: ADME; in short: as §1
Cytochrome P450 2C19 = Cytochrome P450 2C19 (Homo sapiens, UniProt P33261); assay: Inhibition of CYP2C19 (unknown origin); format: ADME; in short: as §1
Cytochrome P450 2D6 = Cytochrome P450 2D6 (Homo sapiens, UniProt P10635); assay: Inhibition of CYP2D6 (unknown origin); format: ADME; in short: as §1
Cytochrome P450 3A4 = Cytochrome P450 3A4 (Homo sapiens, UniProt P08684); assay: Inhibition of CYP3A4 (unknown origin); format: ADME; in short: as §1
[14] = target: Voltage-gated inwardly rectifying potassium channel KCNH2 (Homo sapiens, UniProt Q12809); assay: Inhibition of human ERG; format: toxicity
[15] = Clearance in mouse at 1 mg/kg,iv; format: ADME, organism-based; settings: in vivo
In short: (§2)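 CD-1 mice. Single iv dose of 1 mg/kg. Clearance and half-life are derived from plasma concentration-time data.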

[16] = Volume of distribution at steady state in mouse at 1 mg/kg,iv; format: ADME, organism-based; settings: in vivo, read-out: Vdss
In short: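 PK in CD-1 mice at 1 mg/kg iv and 6.25 mg/kg po. Vd, CL and t1/2 taken from the iv arm; Cmax, AUC0-last and F% taken from the oral arm.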

[17] = Half life in mouse at 1 mg/kg,iv; format: ADME, organism-based; settings: in vivo; in short: as §2
[18] = Cmax in mouse at 6.25 mg/kg,po; format: ADME, organism-based; set-up: dose 6.25 mg/kg, route po; settings: in vivo
[19] = AUC (0 to last) in mouse at 6.25 mg/kg,po; format: ADME, organism-based; set-up: time 0 - last, dose 6.25 mg/kg, route po; settings: in vivo
[20] = Oral bioavailability in mouse at 6.25 mg/kg; format: ADME, organism-based; settings: in vivo
[21] = Clearance in Sprague-Dawley rat at 1 mg/kg,iv; format: ADME, organism-based; settings: in vivo
In short: (§3)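 SD rats. Single iv dose of 1 mg/kg. Clearance and half-life are derived from plasma concentration-time data.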

[22] = Volume of distribution at steady state in Sprague-Dawley rat at 1 mg/kg,iv; format: ADME, organism-based; settings: in vivo, read-out: Vdss
In short: (§4)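 PK in SD rats (1 mg/kg iv, 5.0 mg/kg po) and Beagle dogs (0.5 mg/kg iv, 2.0 mg/kg po). Vd taken from the iv arm, alongside CL and t1/2. Cmax and AUC0-last taken from the oral arm; F% calculated.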

[23] = Half life in Sprague-Dawley rat at 1 mg/kg,iv; format: ADME, organism-based; settings: in vivo; in short: as §3
[24] = Cmax in Sprague-Dawley rat at 5 mg/kg,po; format: ADME, organism-based; set-up: dose 5 mg/kg, route po; settings: in vivo
[25] = AUC (0 to last) in Sprague-Dawley rat at 5 mg/kg,po; format: ADME, organism-based; set-up: time 0 - last, dose 5 mg/kg, route po; settings: in vivo
[26] = Oral bioavailability in Sprague-Dawley rat at 5 mg/kg; format: ADME, organism-based; settings: in vivo
[27] = Clearance in Beagle dog at 0.5 mg/kg,iv; format: ADME, organism-based, Canis lupus familiaris; settings: in vivo
In short: (§5)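 Beagle dogs. Single iv dose of 0.5 mg/kg. Clearance and half-life are derived from plasma concentration-time data.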

[28] = Volume of distribution at steady state in Beagle dog at 0.5 mg/kg,iv; format: ADME, organism-based, Canis lupus familiaris; settings: in vivo, read-out: Vdss; in short: as §4
[29] = Half life in Beagle dog at 0.5 mg/kg,iv; format: ADME, organism-based, Canis lupus familiaris; settings: in vivo; in short: as §5
[30] = Cmax in Beagle dog at 2 mg/kg,po; format: ADME, organism-based, Canis lupus familiaris; set-up: dose 2 mg/kg, route po; settings: in vivo
[31] = AUC (0 to last) in Beagle dog at 2 mg/kg,po; format: ADME, organism-based, Canis lupus familiaris; set-up: time 0 - last, dose 2 mg/kg, route po; settings: in vivo
[32] = Oral bioavailability in Beagle dog at 2 mg/kg; format: ADME, organism-based, Canis lupus familiaris; settings: in vivo
[33] = Drug concentration in CD-1 mouse lung at 6.25 mg/kg,po measured after 96 hrs; format: ADME, organism-based; settings: read-out: Ct
In short: (§6)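 Tissue distribution study in CD-1 mice (6.25 mg/kg oral) and SD rats (5.0 mg/kg oral). Lung concentration (ng/g) and plasma concentration (ng/mL) measured 96 h after dosing. Lung/plasma ratio is lung concentration divided by plasma concentration.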

[34] = Drug concentration in CD-1 mouse plasma at 6.25 mg/kg,po measured after 96 hrs; format: ADME, organism-based; in short: as §6
[35] = Ratio of drug concentration in CD-1 mouse lung to plasma at 6.25 mg/kg,po measured after 96 hrs; format: ADME, organism-based; in short: as §6
[36] = Drug concentration in Sprague-Dawley rat lung at 5 mg/kg,po measured after 96 hrs; format: ADME, organism-based; settings: read-out: Ct; in short: as §6
[37] = Drug concentration in Sprague-Dawley rat plasma at 5 mg/kg,po measured after 96 hrs; format: ADME, organism-based; in short: as §6
[38] = Ratio of drug concentration in Sprague-Dawley rat lung to plasma at 5 mg/kg,po measured after 96 hrs; format: ADME, organism-based; in short: as §6
[39] = AUC in Sprague-Dawley rat at 200 mg/kg,po measured after 14 days; format: ADME, organism-based; set-up: dose 200 mg/kg, time 14 day, route po; settings: in vivo
In short: (§7)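 14-day pilot toxicology study in rats, 8 males and 8 females per dose level. Daily oral dosing, with 200 mg/kg as the high dose. Drug exposure is reported as AUC in µM·h.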

[40] = Toxicity in Sprague-Dawley rat assessed as death at 200 mg/kg,po measured after 14 days; format: organism-based; settings: in vivo, 336 h, time 14 day
In short: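 14-day pilot oral toxicology study in rats, 8 males and 8 females per dose level. Dosing once daily at 30, 100 and 200 mg/kg, with the reference drug at 200 mg/kg. Deaths counted over the 14 days; drug exposure (AUC) recorded in the high-dose groups.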

[41] = Toxicity in Beagle dog assessed as effect on electrocardiogram at 200 mg/kg,po; format: organism-based, Canis lupus familiaris; settings: in vivo
In short: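 14-day GLP toxicology study in Beagle dogs; oral dosing once daily at 200 mg/kg, given in parallel with the reference drug. ECG recorded daily to detect qualitative changes and QTc interval prolongation.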

[42] = AUC in Sprague-Dawley rat at 200 mg/kg,po measured after 12 days; format: ADME, organism-based; set-up: time 12 day, dose 200 mg/kg, route po; settings: in vivo; in short: as §7
[43] = Toxicity in Sprague-Dawley rat assessed as death at 200 mg/kg,po measured after 12 days; format: organism-based; settings: in vivo, 288 h, time 12 day

Sequence of Cytochrome P450 2C9 (P11712 whole entry): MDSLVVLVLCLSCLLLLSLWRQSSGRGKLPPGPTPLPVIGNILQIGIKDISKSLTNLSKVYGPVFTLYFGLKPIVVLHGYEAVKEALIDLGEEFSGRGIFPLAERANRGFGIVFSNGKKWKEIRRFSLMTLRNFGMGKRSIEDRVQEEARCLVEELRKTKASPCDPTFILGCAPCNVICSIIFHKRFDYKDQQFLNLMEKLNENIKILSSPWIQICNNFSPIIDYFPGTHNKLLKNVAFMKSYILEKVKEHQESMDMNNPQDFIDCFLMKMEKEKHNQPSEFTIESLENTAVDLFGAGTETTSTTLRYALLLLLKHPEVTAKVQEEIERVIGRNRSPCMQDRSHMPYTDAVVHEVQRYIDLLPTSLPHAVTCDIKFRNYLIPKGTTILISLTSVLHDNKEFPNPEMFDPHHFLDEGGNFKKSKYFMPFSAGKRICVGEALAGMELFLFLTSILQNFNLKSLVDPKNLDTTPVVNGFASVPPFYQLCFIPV
Sequence of Cytochrome P450 2C19 (P33261 whole entry): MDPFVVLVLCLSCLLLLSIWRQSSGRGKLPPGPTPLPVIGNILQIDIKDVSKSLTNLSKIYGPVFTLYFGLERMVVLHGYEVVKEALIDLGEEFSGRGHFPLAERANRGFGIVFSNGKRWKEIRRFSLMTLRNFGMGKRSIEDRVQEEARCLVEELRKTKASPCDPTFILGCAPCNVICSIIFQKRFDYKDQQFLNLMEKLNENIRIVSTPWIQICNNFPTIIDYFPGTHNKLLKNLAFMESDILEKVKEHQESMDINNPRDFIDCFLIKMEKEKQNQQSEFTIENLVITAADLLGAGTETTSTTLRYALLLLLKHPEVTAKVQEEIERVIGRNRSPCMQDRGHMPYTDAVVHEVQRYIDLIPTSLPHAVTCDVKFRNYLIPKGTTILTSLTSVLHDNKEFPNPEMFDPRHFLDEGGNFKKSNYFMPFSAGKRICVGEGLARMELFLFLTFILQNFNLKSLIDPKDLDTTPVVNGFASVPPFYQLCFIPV
Sequence of Cytochrome P450 2D6 (P10635 whole entry): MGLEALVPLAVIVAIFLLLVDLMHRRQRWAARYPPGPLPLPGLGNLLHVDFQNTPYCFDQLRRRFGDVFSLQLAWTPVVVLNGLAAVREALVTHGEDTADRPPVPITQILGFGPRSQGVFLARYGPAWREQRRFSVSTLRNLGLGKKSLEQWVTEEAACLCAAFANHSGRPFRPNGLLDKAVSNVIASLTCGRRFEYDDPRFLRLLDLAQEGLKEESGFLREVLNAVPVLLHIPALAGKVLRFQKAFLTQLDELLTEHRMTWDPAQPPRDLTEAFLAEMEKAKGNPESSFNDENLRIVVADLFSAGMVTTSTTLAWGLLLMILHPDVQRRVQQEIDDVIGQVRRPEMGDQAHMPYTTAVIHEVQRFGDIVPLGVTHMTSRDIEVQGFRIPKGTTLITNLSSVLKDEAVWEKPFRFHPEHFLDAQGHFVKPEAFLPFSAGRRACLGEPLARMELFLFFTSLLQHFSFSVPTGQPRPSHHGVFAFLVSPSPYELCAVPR
Sequence of Cytochrome P450 3A4 (P08684 whole entry): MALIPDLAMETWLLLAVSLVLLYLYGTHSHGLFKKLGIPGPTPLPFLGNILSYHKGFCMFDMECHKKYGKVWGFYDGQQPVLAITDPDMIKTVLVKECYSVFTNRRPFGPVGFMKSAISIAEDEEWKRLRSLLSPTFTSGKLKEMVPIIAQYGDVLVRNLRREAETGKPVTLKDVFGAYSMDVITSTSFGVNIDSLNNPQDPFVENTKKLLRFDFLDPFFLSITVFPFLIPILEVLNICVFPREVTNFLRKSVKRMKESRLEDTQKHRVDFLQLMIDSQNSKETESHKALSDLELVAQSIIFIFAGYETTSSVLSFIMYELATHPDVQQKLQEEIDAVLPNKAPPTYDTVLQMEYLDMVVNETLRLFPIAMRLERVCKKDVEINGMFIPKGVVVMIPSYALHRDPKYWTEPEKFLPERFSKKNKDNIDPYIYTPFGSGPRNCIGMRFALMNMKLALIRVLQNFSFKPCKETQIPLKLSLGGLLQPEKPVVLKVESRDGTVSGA
Sequence of Voltage-gated inwardly rectifying potassium channel KCNH2 (Q12809 whole entry): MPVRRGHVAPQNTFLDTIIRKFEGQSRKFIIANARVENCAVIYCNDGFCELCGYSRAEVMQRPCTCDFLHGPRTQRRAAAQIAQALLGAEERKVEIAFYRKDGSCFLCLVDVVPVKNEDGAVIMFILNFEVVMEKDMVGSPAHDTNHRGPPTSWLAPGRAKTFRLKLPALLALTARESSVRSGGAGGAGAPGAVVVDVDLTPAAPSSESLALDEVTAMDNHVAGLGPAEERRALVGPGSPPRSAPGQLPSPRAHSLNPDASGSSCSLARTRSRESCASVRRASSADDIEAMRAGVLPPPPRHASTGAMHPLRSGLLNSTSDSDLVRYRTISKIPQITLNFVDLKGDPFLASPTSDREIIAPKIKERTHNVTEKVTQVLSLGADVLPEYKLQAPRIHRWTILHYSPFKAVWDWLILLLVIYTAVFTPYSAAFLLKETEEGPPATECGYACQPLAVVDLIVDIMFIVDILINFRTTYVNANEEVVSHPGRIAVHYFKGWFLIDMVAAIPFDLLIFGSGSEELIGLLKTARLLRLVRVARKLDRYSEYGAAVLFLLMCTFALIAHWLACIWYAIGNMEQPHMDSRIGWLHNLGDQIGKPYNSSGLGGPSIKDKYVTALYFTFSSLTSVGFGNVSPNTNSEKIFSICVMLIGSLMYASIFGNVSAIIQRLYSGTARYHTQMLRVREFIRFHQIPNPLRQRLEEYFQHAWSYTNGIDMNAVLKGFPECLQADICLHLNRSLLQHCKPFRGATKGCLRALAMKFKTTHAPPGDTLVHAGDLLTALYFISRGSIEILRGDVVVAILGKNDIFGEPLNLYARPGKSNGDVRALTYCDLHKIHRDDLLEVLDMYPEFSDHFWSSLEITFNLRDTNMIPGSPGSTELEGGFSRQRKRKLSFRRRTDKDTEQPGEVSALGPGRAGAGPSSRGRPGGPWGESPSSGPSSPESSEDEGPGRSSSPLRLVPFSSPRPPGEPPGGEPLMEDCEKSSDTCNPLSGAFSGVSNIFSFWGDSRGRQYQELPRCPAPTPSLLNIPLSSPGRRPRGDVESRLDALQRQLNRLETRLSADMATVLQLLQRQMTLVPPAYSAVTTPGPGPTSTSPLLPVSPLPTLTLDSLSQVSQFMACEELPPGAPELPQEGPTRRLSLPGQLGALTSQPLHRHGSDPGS

COc1nc(-c2ccc(Cl)cc2)ccc1[C@@H](c1ccccc1)[C@@](O)(CCN(C)C)c1cccc2ccccc12
MIC [1]: 0.08 µg/mL (≈ 0.149 µM) | MIC [2]: 0.56 µg/mL (≈ 1.04 µM) | CC50 [3]: > 64 µg/mL | CC50 [4]: > 50 µg/mL | MIC50 [5]: 0.083 µg/mL (≈ 0.155 µM) | MIC90 [5]: 0.152 µg/mL (≈ 0.283 µM) | Papp A→B [6]: 0.04 ×10⁻⁶ cm/s | Papp B→A [7]: 0.11 ×10⁻⁶ cm/s | efflux ratio [8]: 2.54 | fraction unbound [9]: < 0.01 | fraction unbound [10]: < 0.01 | microsomal CLint [11]: 39.4 µL/min/mg | microsomal CLint [12]: 45.7 µL/min/mg | microsomal CLint [13]: 71.3 µL/min/mg | IC50 (Cytochrome P450 1A2): > 10 µM | IC50 (Cytochrome P450 2C9): > 10 µM | IC50 (Cytochrome P450 2C19): > 10 µM | IC50 (Cytochrome P450 2D6): > 10 µM | IC50 (Cytochrome P450 3A4): > 10 µM | IC50 [14]: > 30 µM | clearance [15]: 3.59 mL/min/kg | Vd [16]: 10.4 L/kg | half-life [17]: 46.3 h | Cmax [18]: 503 ng/mL | AUC(0-t) [19]: 10200 ng·h/mL | bioavailability [20]: 40.7% | clearance [21]: 8.25 mL/min/kg | Vd [22]: 9.2 L/kg | half-life [23]: 25.6 h | Cmax [24]: 328 ng/mL | AUC(0-t) [25]: 4080 ng·h/mL | bioavailability [26]: 36.7% | clearance [27]: 2.04 mL/min/kg | Vd [28]: 6.04 L/kg | half-life [29]: 56.2 h | Cmax [30]: 390 ng/mL | AUC(0-t) [31]: 8500 ng·h/mL | bioavailability [32]: 58.9% | concentration at 96 h [33]: 857 ng/g | concentration at 96 h [34]: 25.4 ng/mL | Kp at 96 h [35]: 33.7 | concentration at 96 h [36]: 337 ng/g | concentration at 96 h [37]: 4.74 ng/mL | Kp at 96 h [38]: 71.1 | AUC at 336 h [39]: 248 µM·h | Activity [40]: Toxic | Activity [41]: Non-Toxic

COc1nc2ccc(Br)cc2cc1[C@@H](c1ccccc1)[C@@](O)(CCN(C)C)c1cccc2ccccc12 [BEDAQUILINE]
MIC [1]: 0.03 µg/mL (≈ 0.054 µM) | MIC [2]: < 0.2 µg/mL | CC50 [3]: > 64 µg/mL | CC50 [4]: > 50 µg/mL | MIC50 [5]: 0.029 µg/mL (≈ 0.0522 µM) | MIC90 [5]: 0.043 µg/mL (≈ 0.0774 µM) | Papp A→B [6]: 0.06 ×10⁻⁶ cm/s | Papp B→A [7]: 0.09 ×10⁻⁶ cm/s | fraction unbound [9]: < 0.01 | fraction unbound [10]: < 0.01 | IC50 (Cytochrome P450 1A2): > 10 µM | IC50 (Cytochrome P450 2C9): > 10 µM | IC50 (Cytochrome P450 2C19): > 10 µM | IC50 (Cytochrome P450 2D6): > 10 µM | concentration at 96 h [33]: 135 ng/g | concentration at 96 h [34]: 4.56 ng/mL | Kp at 96 h [35]: 29.6 | concentration at 96 h [36]: 58.8 ng/g | concentration at 96 h [37]: 1.52 ng/mL | Kp at 96 h [38]: 38.7 | AUC at 288 h [42]: 109 µM·h | Activity [43]: Toxic | Activity [41]: 10%
